Assay outcomes deposited in PubChem BioAssay by The Scripps Research Institute Molecular Screening Center.
A selection: hits, their analogues and other compounds. The true share with any hit is near 0.58%.
OXTR ag: human OXTR agonism | P30559 | CHO-OTR cells, Fluo-8 calcium fluorescence; normalized: DMSO 0%, oxytocin 100% | activation, % at 3 µM | actives 0.32% (n = 320,000) | AID 2435;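 active means activation above the mean of all tested compounds plus 3 SD, cutoff set per screening run, cut at about 20% in these data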;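 further: peak over basal fluorescence ratio from a 100 s FLIPR kinetic read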
V1R ag counter: activates human V1a receptor in oxytocin agonist counter-screen | P37288 | CHO-V1R cells, Fluo-8 calcium fluorescence, agonist mode; 0% DMSO, 100% 3 nM vasopressin | activation, % at 3 µM | actives 0.25% (n = 320,000) | AID 2797;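 active means activation above the mean activation of all tested compounds plus 3 SD, per screening run, cut at about 20% in these data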;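 further: signal is peak over basal fluorescence ratio across a 100 second FLIPR read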
TRPML3 agonist: activates the human TRPML3 channel. Q8TDD5. HEK293 TRPML3-YFP, Fluo-8 calcium fluorescence; 100% = the carbachol control signal. activation, % at 3 µM. actives 0.29% (n = 220,000). AID 1448;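 active means activation above its plate's cutoff, the mean activation of the plate's test wells plus 3 SD, cut at about 12% in these data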;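 further: 0% = DMSO only wells and 100% = carbachol wells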
Target sequence (Q8TDD5 whole entry, looked up): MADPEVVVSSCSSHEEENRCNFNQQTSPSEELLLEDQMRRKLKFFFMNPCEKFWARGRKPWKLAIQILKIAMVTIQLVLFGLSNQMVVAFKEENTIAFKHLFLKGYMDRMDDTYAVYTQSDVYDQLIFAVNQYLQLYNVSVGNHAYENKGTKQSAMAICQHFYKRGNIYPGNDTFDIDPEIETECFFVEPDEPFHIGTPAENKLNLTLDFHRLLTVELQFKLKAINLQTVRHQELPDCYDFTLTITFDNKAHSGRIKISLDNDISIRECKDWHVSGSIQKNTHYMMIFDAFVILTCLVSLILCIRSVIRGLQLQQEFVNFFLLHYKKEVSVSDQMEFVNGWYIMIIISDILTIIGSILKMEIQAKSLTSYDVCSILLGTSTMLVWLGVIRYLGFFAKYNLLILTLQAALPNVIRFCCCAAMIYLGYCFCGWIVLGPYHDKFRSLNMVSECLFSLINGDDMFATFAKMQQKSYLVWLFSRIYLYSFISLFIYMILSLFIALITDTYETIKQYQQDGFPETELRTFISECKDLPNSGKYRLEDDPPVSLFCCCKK
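Test system – HEK293 line with stable expression of human TRPML3-YFP channel · Control set – carbachol 87 µM final as high control (100%), DMSO as low control (0%) · Signal – Fluo-8 calcium dye fluorescence, ex 470-495, em 515-575 nm · Incubation – 1-h 37 °C dye load, 5-s basal, 120-s post-compound reads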
TRPN1 ag: zebrafish TRPN1 (NompC) channel agonism | HEK293 zebrafish TRPN1-YFP, Fluo-8 calcium fluorescence; 100% = response to 87 µM carbachol | activation, % at 3 µM | actives 0.18% (n = 220,000);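 active means activation above its plate's cutoff, the mean activation of test wells on that plate plus 3 SD, cut at about 19% in these data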;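 further: 0% = DMSO alone and 100% = 87 µM carbachol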
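Control set: carbachol 87 µM as high control, DMSO as low control; system: HEK293 stable line with zebrafish TRPN1-YFP; read-out: % activation versus carbachol response; detection: intracellular calcium fluorescence with Fluo-8; doses: single test compound dose, 3 µM nominal, 0.3% DMSO; schedule: dye 1 h 37 °C plus 30 min RT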
OXTR potentiator: potentiators of human oxytocin receptor. P30559. CHO-OTR cells, Fluo-8 calcium fluorescence, potentiator mode; 0% = oxytocin EC15, 100% = EC100. activation, % at 3 µM. actives 0.061% (n = 320,000);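 active means activation above that plate's cutoff, the mean activation of tested compounds plus 3 SD, cut at about 6.6% in these data, passing the limit was not always enough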;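 further: 100% uses oxytocin at 75 nM as the full agonist control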
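Measured by – Fluo-8 calcium dye fluorescence · Test system – human OTR in CHO cells · Dosing – one concentration, 3.0 µM compound · Controls – EC15 oxytocin alone as 0%, 75 nM oxytocin as 100% · Evaluation – normalized max/min fluorescence ratio, % activation · Timing – 6 min pre-incubation, 100 s read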
V1aR agonist cf: human V1a receptor agonism, confirmation. AID 434964. shares compounds with V1R ag counter. actives 20% (n = 180). CHO-V1R cells, Fluo-8 calcium fluorescence, agonist. activation, % at 3 µM;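 active means average activation exceeds primary screen hit cutoff, cut at about 21% in these data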;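 further: peak over basal fluorescence ratio during a 100 s FLIPR read; 0% = DMSO only wells and 100% = 3 nM vasopressin wells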
OXTR counter: activates oxytocin receptor in V1a agonist counter-screen; shares compounds with V1R ag counter; CHO-OTR cells, Fluo-8 calcium fluorescence; activation, % at 3 µM; actives 10% (n = 180); AID 434969;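 active means mean activation over three repeats above the cutoff from the earlier oxytocin receptor agonist screen, cut at about 20% in these data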;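 further: peak over minimum fluorescence ratio within a 100 second FLIPR read; 0% = DMSO only wells and 100% = oxytocin high control wells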
The depositor's hits bear a star; . = no result shown.

SMILES	OXTR ag	V1R ag counter	TRPML3 agonist	TRPN1 ag	OXTR potentiator	V1aR agonist cf	OXTR counter
O=C(CCC(=O)N1CCOc2ccc(Cl)cc21)NCCCN1CCOCC1	-0.7	0.2	.	.	-2.8	.	.
CN1CCCN(S(=O)(=O)c2ccc3ccccc3c2)CC1	-0.6	-0.6	.	.	-3.6	.	.
Cc1c(C=Nc2ccc(S(=O)(=O)CCO)cc2)c(O)[nH]c(=O)c1C#N	0.7	1.9	.	.	-4.4	.	.
COc1ccc(NC(=O)CCN2CCN(S(=O)(=O)c3ccc(F)cc3)CC2)cc1	-0.7	0.8	.	.	4.1	.	.
Cc1nn(Cc2c(Cl)cccc2Cl)c(C)c1NC(=O)c1cc(C(C)C)on1	2.7	27.1*	-0.4	0.2	-7.2	1.0	14.2
C#CCOCCOCCOCCNc1nc(N2CCN(C(=O)CCCCCCCCCCNC(=O)[C@H](CCCCN)n3cc(CCCC(=O)O)nn3)CC2)nc(N2CCN(C(=O)CCCCCCCCCCNC(=O)[C@@H]([C@H](C)O)n3cc(C)nn3)CC2)n1	7.5	20.9*	.	.	-3.4	5.1	1.7
O=C(Nc1ccc(CN2CCOCC2)cc1)c1ccc(Cl)cc1	2.4	3.2	.	.	-1.0	.	.
CC1=NN(c2ccc(Cl)cc2)C(=O)C1C(c1cccc(O)c1)c1c(C)[nH]n(-c2ccc(Cl)cc2)c1=O (stereo not drawn)	13.2	20.5*	2.9	2.6	-9.2	2.4	0.9
COc1ccc(Nc2cc(C(=O)NCCCOC(C)C)c3ccccc3n2)c(OC)c1	-0.1	25.4*	.	.	-8.2	-0.3	-1.2
COc1cc(/C=C(\C#N)c2nc3c(s2)CCCC3)ccc1O	60.0*	57.3*	11.0	5.6	-23.8	.	.
Cc1c(Cl)cccc1-c1ccc(CNCc2ccccn2)o1	1.4	1.2	.	.	-6.3	.	.
C#CCOCCOCCOCCNc1nc(N2CCN(C(=O)CCCCCCCCCCNC(=O)[C@H]([C@@H](C)CC)n3cc(CCCCCN)nn3)CC2)nc(N2CCN(C(=O)CCCCCCCCCCNC(=O)[C@H](CCCCN)n3cc(CCCC(=O)O)nn3)CC2)n1	8.7	20.3*	.	.	-7.3	2.2	0.8
O=C(O)c1ccccc1C1=Nc2ccc(O)cc2Oc2cc(O)ccc21	17.0	23.4*	2.2	4.6	-6.6	26.8*	19.8*
CCC[C@@H]1C[C@@H](C(=O)N[C@@H](C2O[C@H](SC)[C@H](O)[C@@H](O)[C@H]2O)[C@H](C)Cl)N(C)C1 (stereo partly drawn)	0.8	42.7*	0.7	-0.3	-1.5	4.2	0.6
COc1ccc(C(=O)NNC(=O)CSc2nnc(C3CC3)n2C)cc1	2.0	0.5	.	.	6.5	.	.
COC(=O)c1ccccc1NC(=S)N(Cc1ccc2c(c1)OCO2)Cc1cc2cccc(C)c2[nH]c1=O	-0.6	0.7	0.3	2.0	3.5	.	.
Cc1cccc(NC(=O)CSc2nc3ccccc3nc2N2CCCC2)c1C	-1.9	0.6	.	.	-2.9	.	.
CN(C)Cc1c(O)ccc2ccccc12	1.5	-0.2	1.0	-2.2	-1.6	.	.
Cn1c(SCC(=O)NC2CC2)nnc1-c1cccc(NC(=O)c2ccccc2F)c1	0.1	0.3	-0.5	0.1	-7.9	.	.
CC(C)NC[C@@H](O)COc1cccc2ccccc12	3.1	1.2	.	.	-2.6	.	.
N#Cc1cccc(NC(=O)CSc2ccc3c4c(cccc24)C(=O)c2ccccc2-3)c1	14.2	40.6*	3.1	3.0	-10.9	107.5*	83.6*
